Compounds with a hit are over-represented: about 2.6% of the library has one in this group of screens.
PRMT1 FP inh = PRMT1 (human) inhibition, primary screen; recombinant PRMT1, activity-based probe fluorescence polarization; inhibition, % at 2.79 µM; 370,000 compounds, 1.3% hits; AID 652257; Q99873;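 active means inhibition above about 21% made by adding two undisclosed values, limit read from the data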
Target sequence (Q99873 whole entry, looked up): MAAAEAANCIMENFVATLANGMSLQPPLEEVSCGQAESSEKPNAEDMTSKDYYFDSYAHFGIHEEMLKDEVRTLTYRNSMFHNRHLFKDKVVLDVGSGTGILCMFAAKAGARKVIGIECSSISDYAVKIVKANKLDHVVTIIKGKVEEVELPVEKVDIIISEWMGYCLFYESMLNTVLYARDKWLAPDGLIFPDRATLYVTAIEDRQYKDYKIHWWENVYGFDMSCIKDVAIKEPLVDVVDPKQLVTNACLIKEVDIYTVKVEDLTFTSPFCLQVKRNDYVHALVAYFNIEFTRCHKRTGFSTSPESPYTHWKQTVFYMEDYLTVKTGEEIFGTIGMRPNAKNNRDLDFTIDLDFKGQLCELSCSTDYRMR
mABHD4 FP = inhibitors of mouse ABHD4; purified mABHD4, FP-Rh probe fluorescence polarization; inhibition, % at 8.92 µM; 370,000 compounds, 0.54% hits; AID 720543;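 active means inhibition exceeding the mean over every tested compound plus 3 SD, cut at about 30% in these data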
Target sequence (Q8VD66 whole entry, looked up): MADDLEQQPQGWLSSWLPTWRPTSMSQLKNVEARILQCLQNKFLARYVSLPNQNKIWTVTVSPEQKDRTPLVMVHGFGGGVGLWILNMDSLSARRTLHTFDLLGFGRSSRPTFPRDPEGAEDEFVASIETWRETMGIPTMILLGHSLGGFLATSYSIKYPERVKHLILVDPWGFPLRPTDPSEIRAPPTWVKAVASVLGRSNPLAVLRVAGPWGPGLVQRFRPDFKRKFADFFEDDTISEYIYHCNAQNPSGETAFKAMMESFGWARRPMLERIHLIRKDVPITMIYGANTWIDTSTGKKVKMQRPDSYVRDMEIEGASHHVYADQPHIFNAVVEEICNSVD
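Test system: mABHD4 protein; Read-out basis: % inhibition; Incubation: 45 min + 60 min at 25 °C; Repeats: single replicate; Technique: fluorescence polarization with parallel and perpendicular emission, 525/598 nm; Compound: 8.92 µM, single dose; Benchmarks: full inhibition S159A mutant plus DMSO, zero as sample-well median.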
SIAE primary = blocks human sialic acid acetylesterase | SIAE FP-Rh probe binding, fluorescence polarization | inhibition, % at 9.66 µM | AID 1053197 | 370,000 compounds, 0.69% hits | Q9HAT2;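 active means inhibition above a cutoff: mean of compounds within the control limits plus 3 SD of those, cut at about 17% in these data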
HTRA1 inh = HTRA1 (human) protease inhibition; Q92743; 340,000 compounds, 0.5% hits; AID 504803; recombinant HTRA1, FP-rhodamine activity-based probe, fluorescence polarization; inhibition, % at 5.96 µM; in the data active means inhibition above about 36%
TCR-CD3 inh = blocks the human TCR-CD3 interaction | TAMRA-labeled TCR probe fluorescence, biochemical | inhibition, % at 9.4 µM | 360,000 compounds, 0.37% hits | AID 651800;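 further: recombinant mutant TCR 2C K166C tagged with TAMRA read by polarization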
BSA TAMRA ctr = BSA probe counter-screen for TCR-CD3 inhibitors | shares compounds with TCR-CD3 inh | TAMRA-labeled BSA probe fluorescence counterscreen | inhibition, % at 9.4 µM | 1,200 compounds, 10% hits | AID 652035; in the data active means inhibition above about 23%
TCR-CD3 inh conf = confirmation of human TCR-CD3 interaction inhibitors | inhibition, % at 9.4 µM | AID 652036 | 1,200 compounds, 48% hits | TAMRA-labeled TCR probe fluorescence binding assay | shares compounds with TCR-CD3 inh
PRMT1 inh conf = PRMT1 (human) inhibition, FP confirmation. AID 687036. inhibition, % at 2.79 µM. shares compounds with PRMT1 FP inh. recombinant His-PRMT1, activity-based probe fluorescence polarization. 3,300 compounds, 42% hits;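 active means mean inhibition across replicates above the hit cutoff derived for the earlier primary screen, cut at about 22% in these data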
mABHD4 conf = confirmation of mouse ABHD4 inhibitors; shares compounds with mABHD4 FP; purified mABHD4, FP-Rh probe fluorescence polarization; inhibition, % at 8.92 µM; 1,800 compounds, 55% hits; AID 720658;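 active means mean inhibition across replicates above the hit cutoff set in the primary screen, cut at about 30% in these data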
Numbers stand for hits. Unless noted, no stated cut-off is given here; in the data, active means inhibition above about 19%; inactive means the rest.

What do the screens show for `CCOC(=O)N1CCc2cc(OC)c(OC)c3c2c1cc1cc(OC)c(OC)cc13`?
PRMT1 FP inh: inactive; mABHD4 FP: 63; SIAE primary: inactive; HTRA1 inh: inactive; TCR-CD3 inh: 27; BSA TAMRA ctr: inactive; TCR-CD3 inh conf: inactive; mABHD4 conf: 69

How did C=CCN(C(=O)[C@@H](C)[C@@H](O)c1ccc2ccccc2c1)c1ccccc1 do in these assays?
PRMT1 FP inh: inactive; mABHD4 FP: inactive; SIAE primary: inactive

What do the screens show for `O=C(N/N=C/c1c(O)n(Cc2ccco2)c(=O)[nH]c1=O)c1ccccc1`?
PRMT1 FP inh: 33; mABHD4 FP: inactive; SIAE primary: inactive; HTRA1 inh: inactive; TCR-CD3 inh: 23; BSA TAMRA ctr: inactive; TCR-CD3 inh conf: 20; PRMT1 inh conf: inactive

How did Nc1nc(-c2ccc(Br)cc2)cs1 do in these assays?
PRMT1 FP inh: inactive; mABHD4 FP: inactive; SIAE primary: inactive; HTRA1 inh: inactive; TCR-CD3 inh: inactive

Results for Cc1sc2nc(COC(=O)CNC(=O)c3ccc(F)cc3Cl)[nH]c(=O)c2c1C ?
PRMT1 FP inh: inactive; mABHD4 FP: inactive; SIAE primary: inactive

How did O=C(CSc1nnc(COc2ccccc2)n1Cc1ccco1)Nc1ccc2c(c1)OCO2 do in these assays?
PRMT1 FP inh: inactive; mABHD4 FP: inactive; SIAE primary: inactive

How did CC1=C(C)CS(=O)N(S(=O)(=O)c2ccccc2)C1 (stereo not given) do in these assays?
PRMT1 FP inh: inactive; mABHD4 FP: inactive; SIAE primary: inactive; HTRA1 inh: inactive; TCR-CD3 inh: inactive

What do the screens show for `O=C1CNC(=S)N1CCOc1ccccc1`?
PRMT1 FP inh: inactive; mABHD4 FP: inactive; SIAE primary: inactive; HTRA1 inh: inactive; TCR-CD3 inh: inactive

What do the screens show for `CC(=O)Nc1cc(-c2ccccc2N(C)C)cn2c(-c3ccc(S(C)(=O)=O)cc3)cnc12`?
PRMT1 FP inh: 107; mABHD4 FP: inactive; SIAE primary: inactive; TCR-CD3 inh: 31; BSA TAMRA ctr: inactive; TCR-CD3 inh conf: inactive; PRMT1 inh conf: inactive

Results for CC(COc1cccc(Cl)c1)CN1CCC(C(O)(c2ccccc2)c2ccccc2)CC1 (stereo not given) ?
PRMT1 FP inh: inactive; mABHD4 FP: inactive; SIAE primary: inactive

Results for CNC(=O)c1ccc(-c2sc3nc(N4CCOCC4)c4c(c3c2N)CC(C)(C)OC4)o1 ?
PRMT1 FP inh: inactive; mABHD4 FP: inactive; SIAE primary: inactive; HTRA1 inh: inactive; TCR-CD3 inh: inactive

What do the screens show for `N#Cc1c(SCC(=O)Nc2nccs2)sc2c(O)cc(=O)[nH]c12`?
PRMT1 FP inh: 51; mABHD4 FP: inactive; SIAE primary: inactive; HTRA1 inh: inactive; TCR-CD3 inh: 20; BSA TAMRA ctr: inactive; TCR-CD3 inh conf: inactive; PRMT1 inh conf: 27

Results for COc1ccc(NC(=O)N(C)C[C@@H]2OCc3cn(nn3)CCCC(=O)N([C@H](C)CO)C[C@H]2C)cc1 ?
PRMT1 FP inh: 65; mABHD4 FP: inactive; SIAE primary: inactive; HTRA1 inh: inactive; TCR-CD3 inh: 32; BSA TAMRA ctr: inactive; TCR-CD3 inh conf: inactive; PRMT1 inh conf: inactive

How did Cc1cc(NC(=O)c2ccc(NS(=O)(=O)c3ccc(F)cc3)cc2)no1 do in these assays?
PRMT1 FP inh: inactive; mABHD4 FP: inactive; SIAE primary: inactive

Results for O=C(CCCC1=NS(=O)(=O)c2ccccc2N1)N1CCN(c2ccccc2Cl)CC1 ?
PRMT1 FP inh: inactive; mABHD4 FP: inactive; SIAE primary: inactive

Results for Cc1cc(N=O)c(C)cc1O ?
PRMT1 FP inh: inactive; mABHD4 FP: inactive; SIAE primary: inactive; TCR-CD3 inh: inactive

Results for Cc1ccc(NC(=O)c2sc3nc4c(c(-c5ccco5)c3c2N)CCC4)cc1 ?
PRMT1 FP inh: inactive; mABHD4 FP: inactive; SIAE primary: inactive; HTRA1 inh: inactive; TCR-CD3 inh: inactive

Results for CN1Cc2nnn(Cc3ccccc3)c2-c2cc(N3CCCC3)ccc2S1(=O)=O ?
PRMT1 FP inh: inactive; mABHD4 FP: inactive; SIAE primary: inactive

What do the screens show for `O=C1COc2ccc(C(=O)COC(=O)/C=C/c3ccc(Br)o3)cc2N1`?
PRMT1 FP inh: 37; mABHD4 FP: inactive; SIAE primary: inactive; HTRA1 inh: inactive; TCR-CD3 inh: 22; BSA TAMRA ctr: inactive; TCR-CD3 inh conf: 21; PRMT1 inh conf: inactive

How did Cc1cc2cc(CNC(=O)c3ccc(S(=O)(=O)N4CCCC4)cc3)ccc2n1C do in these assays?
PRMT1 FP inh: inactive; mABHD4 FP: 39; SIAE primary: 26; HTRA1 inh: inactive; TCR-CD3 inh: 70; BSA TAMRA ctr: inactive; TCR-CD3 inh conf: inactive; mABHD4 conf: inactive

Results for COC(=O)[C@H]1C[C@@]2(N3CCCCC3)c3ccccc3N[C@H]2N1S(=O)(=O)c1ccc(C)cc1 ?
PRMT1 FP inh: inactive; mABHD4 FP: inactive; SIAE primary: inactive

What do the screens show for `Cc1cc2cc(CNC(=O)C(C)Oc3ccccc3)ccc2n1C` (stereo not given)?
PRMT1 FP inh: inactive; mABHD4 FP: 34; SIAE primary: inactive; HTRA1 inh: inactive; TCR-CD3 inh: 45; BSA TAMRA ctr: inactive; TCR-CD3 inh conf: inactive; mABHD4 conf: inactive

What do the screens show for `Nc1ncnc2c1CN(Cc1ccccc1)CC2`?
PRMT1 FP inh: inactive; mABHD4 FP: 72; SIAE primary: inactive; HTRA1 inh: inactive; TCR-CD3 inh: 77; BSA TAMRA ctr: inactive; TCR-CD3 inh conf: inactive; mABHD4 conf: inactive

How did CCCSc1nnc(NC(=O)CSc2sc3c(O)cc(=O)[nH]c3c2C#N)s1 do in these assays?
PRMT1 FP inh: 34; mABHD4 FP: inactive; SIAE primary: inactive; HTRA1 inh: inactive; TCR-CD3 inh: 31; BSA TAMRA ctr: inactive; TCR-CD3 inh conf: inactive; PRMT1 inh conf: inactive

Results for CC(C)c1ccc(N2C(=O)/C(=C/N(C)C)SC2=S)cc1 ?
PRMT1 FP inh: 26; mABHD4 FP: inactive; SIAE primary: inactive; HTRA1 inh: inactive; TCR-CD3 inh: 67; BSA TAMRA ctr: 150; TCR-CD3 inh conf: 132; PRMT1 inh conf: inactive

What do the screens show for `CC(=O)OCC1=C(C(=O)O)N2C(=O)C(NC(=O)Cn3nc(C(F)F)c(Cl)c3C)C2SC1` (stereo not given)?
PRMT1 FP inh: inactive; mABHD4 FP: inactive; SIAE primary: inactive; HTRA1 inh: inactive; TCR-CD3 inh: inactive

Results for N#Cc1c(SCC(=O)Nc2nc3ccccc3s2)sc2c(O)cc(=O)[nH]c12 ?
PRMT1 FP inh: 52; mABHD4 FP: inactive; SIAE primary: inactive; HTRA1 inh: inactive; TCR-CD3 inh: 19; BSA TAMRA ctr: inactive; TCR-CD3 inh conf: inactive; PRMT1 inh conf: inactive

What do the screens show for `O=C(Cc1nnc(NC(=O)c2ccccc2)s1)N/N=C/c1ccco1`?
PRMT1 FP inh: 41; mABHD4 FP: inactive; SIAE primary: inactive; HTRA1 inh: inactive; TCR-CD3 inh: 19; BSA TAMRA ctr: inactive; TCR-CD3 inh conf: inactive; PRMT1 inh conf: inactive
